Measurements: ChEMBL document CHEMBL1148923, “Novel cassane and cleistanthane diterpenes from Myrospermum frutescens: absolute stereochemistry of the cassane diterpene series” (J Nat Prod, 2004)

Legend:
Trypanosoma cruzi [1] = assay: Antitrypanosomal activity against extracellular Trypanosoma cruzi Tulahuen clone C4; format: functional, organism-based
Vero = assay: Cytotoxicity against african green monkey Vero cells after 4 hrs by MTT assay; format: cell-based; conditions: Chlorocebus sabaeus
How it was run: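 Adherent Vero cells were treated with compound and incubated 4 h at 37°. Viability was read from MTT reduction in an ELISA reader at 570 nm.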

Trypanosoma cruzi [2] = assay: Antitrypanosomal activity against intracellular Trypanosoma cruzi Tulahuen clone C4 assessed as cleavage of […]; format: functional, organism-based
How it was run: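 Transgenic T. cruzi (Tulahuen strain, clone C4) expressing β-galactosidase were exposed to added compound. Growth of the intracellular form was read as cleavage of chlorophenol red-β-D-galactoside (CPRG) at 570 nm.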

IC50 (Trypanosoma cruzi [1]) [µM]	IC50 (Trypanosoma cruzi [2]) [µM]	Structure (SMILES)	IC50 (Vero) [µM]
48	–	C=CC1=C(C)[C@@H]2CC[C@H]3[C@](C)(CO)CCC[C@]3(C)[C@H]2CC1	–
–	–	C[C@]1(CO)CCC[C@]2(C)[C@H]3CC(=O)[C@@]4(C)[C@@H]([C@@H]3CC[C@@H]12)[C@@H]4CO	433
38.8	76	C=CC1=C(CO)[C@@H]2C[C@@H](O)[C@H]3[C@](C)(COC(C)=O)CCC[C@]3(C)[C@H]2CC1 [CHAGRESNOL]	156
17.7	79.1	C=CC1=C(C)[C@@H]2CC(=O)[C@H]3[C@](C)(COC(C)=O)CCC[C@]3(C)[C@H]2CC1	238
11	–	C=CC1=C(C)[C@@H]2C[C@@H](O)[C@H]3[C@](C)(COC(C)=O)CCC[C@]3(C)[C@H]2CC1	–
75	–	CO[C@@]12C[C@H]3[C@@H]([C@@H](O)[C@@H](OC(C)=O)[C@H]4[C@](C)(COC(C)=O)CCC[C@]34C)[C@@H](C)C1=CC(=O)O2 [CHAGRESLACTONE]	225
56.9	95.5	CC(=O)OC[C@H]1[C@@H]2[C@@H]3CC[C@H]4[C@@](C)(CO)CCC[C@]4(C)[C@H]3CC(=O)[C@@]21C [CHAGRESNONE]	448
16	–	C=C[C@@]1(O)CC[C@H]2[C@@H](C[C@@H](O)[C@H]3[C@](C)(COC(C)=O)CCC[C@]23C)C1=C	–
40.4	61.4	CC(=O)OC[C@]1(C)CCC[C@]2(C)[C@H]3CCC(C=O)=C(C)[C@@H]3CC(=O)[C@@H]12	416
–	16	C=CC1=C(C)[C@@H]2C[C@@H](O)[C@H]3[C@](C)(CO)CCC[C@]3(C)[C@H]2CC1	–
56.7	76.5	C=CC1=C(C)[C@@H]2C[C@@H](OC(C)=O)[C@H]3[C@](C)(CO)CCC[C@]3(C)[C@H]2CC1	178
